Laboratory results: ChEMBL document CHEMBL1128731, “Furanfurin and thiophenfurin: two novel tiazofurin analogues. Synthesis, structure, antitumor activity, and interactions with inosine monophosphate dehydrogenase” (J Med Chem, 1995)

Tests used:
Mus musculus [1] = experiment: Average weight change of mice from onset to termination of drug treatment at 400 mg/kg dose; assay type: functional
Procedure, shortened: (§1)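 Female BD2F1 mice (8 weeks, 20–22 g), eight per group, injected ip with 10^5 L1210 cells on day 0. From 24 h later, drug in 0.9% NaCl was given ip once daily for 9 days. Body weight change was averaged from onset to termination of treatment. Early deaths from toxicity were recorded.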

K562 [2] = experiment: Compound was tested for its effect on ADP ribonucleotide levels of K562 cell at 100 uM concentration; assay type: functional, Homo sapiens
Procedure, shortened: (§2)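 K562 cells (1×10^7) were treated with saline or agent for 2 h at 37 °C, harvested by centrifugation and washed with cold saline. They were extracted with cold 10% trichloroacetic acid, neutralized with 0.5 M tri-n-octylamine in freon, and analyzed by HPLC. Levels are in nmol/g and expressed as % of saline control. Significance was set at p < 0.05.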

[3] = IC50 ratio against bone marrow samples to HL-60; assay type: functional
Procedure, shortened: (§3)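 Antiproliferative assay scoring [125I]-5-iodo-2'-deoxyuridine incorporation into DNA after 72 h drug–cell contact. Run on normal human bone marrow from five donors and in three assays on HL-60. Ratio is antilog(mean log IC50 or IC90) on bone marrow over the same on HL-60. Range limits are antilog(mean log IC50 ± 2SD).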

K562 [4] = experiment: Compound was tested for its effect on GDP ribonucleotide levels of K562 cell at 100 uM concentration; assay type: functional, Homo sapiens; procedure, shortened: as §2
K562 [5] = experiment: Compound was tested for its effect on CTP ribonucleotide levels of K562 cell at 50 uM concentration; assay type: functional, Homo sapiens; procedure, shortened: as §2
LoVo = experiment: Inhibitory concentration against LoVo human colon adenocarcinoma cell lines; assay type: functional, cell-based
Procedure, shortened: (§4)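 Cells in log phase plated with a range of drug concentrations (B16 5×10^3 cells/well; P388, L1210, LLC 10^4 cells/well; HL-60, K562, LoVo 2.5×10^5 cells/well). Growth read by modified MTT after 72 h drug contact at 37 °C. IC50 taken as the concentration reducing optical absorption by 50%, from Chou regression analysis. Maximum concentration tested 200 μM.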

Homo sapiens [6] = organism: Homo sapiens; experiment: (§5) Inhibitory concentration range against human bone marrow; assay type: functional; procedure, shortened: as §3
K562 [7] = experiment: Compound was tested for its effect on AMP ribonucleotide levels of K562 cell at 100 uM concentration; assay type: functional, Homo sapiens; procedure, shortened: as §2
K562 [8] = experiment: Compound was tested for its effect on ATP ribonucleotide levels of K562 cell at 100 uM concentration; assay type: functional, Homo sapiens; procedure, shortened: as §2
K562 [9] = experiment: compound was tested for its effect on IMPDH activity against K562 cells at 50 uM concentration; assay type: functional, Homo sapiens
Procedure, shortened: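 K562 cells (1×10^6/mL, log phase) exposed 2 h at 37 °C to 10, 50 or 100 μM drug, or to saline. Cells washed and lysed in Tris-HCl pH 7.4/NaCl/MgCl2/NP-40/aprotinin, and the 13000g supernatant used as enzyme. Enzyme incubated 30 min at 37 °C with 286 μM [2,8-3H]IMP and 1 mM NAD. Tritium release counted; activity in nmol XMP/h/mg protein, as % of saline control.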

HL-60 [10] = experiment: (§6) Inhibitory concentration range against human HL-60 cell line; assay type: functional; procedure, shortened: as §3
K562 [11] = experiment: Compound was tested for its effect on UTP ribonucleotide levels of K562 cell at 50 uM concentration; assay type: functional, Homo sapiens; procedure, shortened: as §2
[12] = tested on: Lewis lung carcinoma cell line; experiment: Inhibitory concentration against LLC Lewis lung carcinoma; assay type: functional, cell-based; conditions: Mus musculus; procedure, shortened: as §4
K562 [13] = experiment: Compound was tested for its effect on GTP ribonucleotide levels of K562 cell at 50 uM concentration; assay type: functional, Homo sapiens; procedure, shortened: as §2
K562 [14] = experiment: Formation of NAD analogue by compound at 100 uM concentration against human myelogenous leukemia K562; assay type: functional
Procedure, shortened: (§7)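 K562 cells (1×10^7/10 mL) were labeled with 185 nM [2,8-3H]adenosine for 1 h at 37 °C, then given saline or analogue for 2 h. Cells were pelleted, washed with PBS and extracted in cold 10% trichloroacetic acid. Extracts were neutralized with 0.5 M tri-n-octylamine in freon and run on SAX HPLC with ammonium phosphate buffer. Results are pmol NAD analogue per 10^9 cells.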

K562 [15] = experiment: Compound was tested for its effect on GMP ribonucleotide levels of K562 cell at 50 uM concentration; assay type: functional, Homo sapiens; procedure, shortened: as §2
K562 [16] = experiment: Compound was tested for its effect on ATP ribonucleotide levels of K562 cell at 50 uM concentration; assay type: functional, Homo sapiens; procedure, shortened: as §2
K562 [17] = experiment: Formation of NAD analogue by compound at 50 uM concentration against human myelogenous leukemia K562; assay type: functional; procedure, shortened: as §7
K562 [18] = experiment: Compound was tested for its effect on CDP ribonucleotide levels of K562 cell at 50 uM concentration; assay type: functional, Homo sapiens; procedure, shortened: as §2
K562 [19] = experiment: Compound was tested for its effect on IMPDH activity against K562 cells at 50 uM concentration; assay type: functional, Homo sapiens
Procedure, shortened: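 Log-phase K562 cells (1×10^6/mL) were exposed to saline or agent for 2 h at 37 °C, washed and lysed (Tris-HCl pH 7.4, NaCl, MgCl2, 0.5% NP-40, aprotinin). The cleared supernatant was incubated 30 min at 37 °C with 286 μM [2,8-3H]IMP and 1 mM NAD. Tritium release was counted by scintillation. Activity is nmol XMP/h/mg protein, also given as % of control.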

Homo sapiens [20] = organism: Homo sapiens; experiment: as §5; assay type: functional, organism-based; procedure, shortened: as §3
K562 [21] = experiment: Compound was tested for its effect on NAD ribonucleotide levels of K562 cell at 50 uM concentration; assay type: functional, Homo sapiens; procedure, shortened: as §2
K562 [22] = experiment: Compound was tested for its effect on UDP ribonucleotide levels of K562 cell at 100 uM concentration; assay type: functional, Homo sapiens; procedure, shortened: as §2
Mus musculus [23] = experiment: Compound was tested for ratio of survival time of treated to control mice x100 at 400 mg/kg dose; assay type: functional
Procedure, shortened: (§8)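 Female BD2F1 mice (8 weeks old, 20–22 g), eight per group, injected ip with 10^5 L1210 leukemia cells on day 0. Starting 24 h later, drug dissolved in 0.9% NaCl given ip once daily for 9 consecutive days. % T/C = survival time of treated/control mice × 100. Body weight change tracked from start to end of treatment.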

[24] = IC90 ratio against bone marrow samples to HL-60; assay type: functional; procedure, shortened: as §3
L1210 = experiment: Inhibitory concentration against L1210 murine lymphocytic leukemia; assay type: functional, cell-based; conditions: Mus musculus; procedure, shortened: as §4
K562 [25] = experiment: Compound was tested for its effect on CDP ribonucleotide levels of K562 cell at 100 uM concentration; assay type: functional, Homo sapiens; procedure, shortened: as §2
K562 [26] = experiment: Compound was tested for its effect on ADP ribonucleotide levels of K562 cell at 50 uM concentration; assay type: functional, Homo sapiens; procedure, shortened: as §2
Mus musculus [27] = experiment: Compound was tested for ratio of survival time of treated to control mice x100 at 25 mg/kg dose; assay type: functional; procedure, shortened: as §8
K562 [28] = experiment: Compound was tested for its effect on NAD ribonucleotide levels of K562 cell at 100 uM concentration; assay type: functional, Homo sapiens; procedure, shortened: as §2
K562 [29] = experiment: Compound was tested for its effect on GTP ribonucleotide levels of K562 cell at 100 uM concentration; assay type: functional, Homo sapiens; procedure, shortened: as §2
[30] = Ratio of IC50 against HL-60; assay type: functional; procedure, shortened: as §3
P388 = experiment: Inhibitory concentration against P388 murine lymphocytic leukemia cell lines; assay type: functional, cell-based; conditions: Mus musculus; procedure, shortened: as §4
K562 [31] = experiment: Compound was tested for its effect on AMP ribonucleotide levels of K562 cell at 50 uM concentration; assay type: functional, Homo sapiens; procedure, shortened: as §2
K562 [32] = experiment: Compound was tested for its effect on GDP ribonucleotide levels of K562 cell at 50u; assay type: functional, Homo sapiens; procedure, shortened: as §2
K562 [33] = experiment: Inhibitory concentration against K562 human myelogenous leukemia cell line; assay type: functional, cell-based; procedure, shortened: as §4
K562 [34] = experiment: Compound was tested for its effect on IMP ribonucleotide levels of K562 cell at 50 uM concentration; assay type: functional, Homo sapiens; procedure, shortened: as §2
K562 [35] = experiment: Compound was tested for its effect on GMP ribonucleotide levels of K562 cell at 100 uM concentration; assay type: functional, Homo sapiens; procedure, shortened: as §2
K562 [36] = experiment: Compound was tested for its effect on UDP ribonucleotide levels of K562 cell at 50 uM concentration; assay type: functional, Homo sapiens; procedure, shortened: as §2
K562 [37] = experiment: Compound was tested for its effect on UTP ribonucleotide levels of K562 cell at 100 uM concentration; assay type: functional, Homo sapiens; procedure, shortened: as §2
K562 [38] = experiment: Compound was tested for its effect on CTP ribonucleotide levels of K562 cell at 100 uM concentration; assay type: functional, Homo sapiens; procedure, shortened: as §2
Mus musculus [39] = experiment: Average weight change of mice from onset to termination of drug treatment at 25 mg/kg dose; assay type: functional; procedure, shortened: as §1
K562 [40] = experiment: Compound was tested for its effect on IMP ribonucleotide levels of K562 cell at 100 uM concentration; assay type: functional, Homo sapiens; procedure, shortened: as §2
K562 [41] = experiment: Compound was tested for its effect on UMP ribonucleotide levels of K562 cell at 50 uM concentration; assay type: functional, Homo sapiens; procedure, shortened: as §2
HL-60 [42] = experiment: Inhibitory concentration against HL-60 human promyelocytic leukemia; assay type: functional, cell-based; procedure, shortened: as §4
K562 [43] = experiment: Compound was tested for its effect on UMP ribonucleotide levels of K562 cell at 100 uM concentration; assay type: functional, Homo sapiens; procedure, shortened: as §2
HL-60 [44] = experiment: as §6; assay type: functional, cell-based; procedure, shortened: as §3

Question: With `NC(=O)c1csc([C@@H]2O[C@H](CO)[C@@H](O)[C@H]2O)n1` [TIAZOFURIN] as the molecule, how does the Change (Mus musculus [1]) read?
Answer: -13.1%

Question: What about the Control (K562 [2]) of the same molecule?
Answer: 99%

Question: And the Ratio [3]?
Answer: 7.3

Question: What about the Control (K562 [4]) of the same molecule?
Answer: 63%

Question: And the Control (K562 [5])?
Answer: 92%

Question: And the IC50 (LoVo)?
Answer: > 128 µM

Question: What about the IC90 (Homo sapiens [6]) of the same molecule?
Answer: >128 µM

Question: What about the Control (K562 [7]) of the same molecule?
Answer: 103%

Question: And the Control (K562 [8])?
Answer: 91%

Question: What about the Control (K562 [9]) of the same molecule?
Answer: 37%

Question: What about the IC90 (HL-60 [10]) of the same molecule?
Answer: 7.6 µM

Question: What about the Control (K562 [11]) of the same molecule?
Answer: 115%

Question: And the IC50 [12]?
Answer: 1.5 µM

Question: And the Control (K562 [13])?
Answer: 64%

Question: What about the Formation (K562 [14]) of the same molecule?
Answer: 310 pmol/10^9 cells

Question: What about the Control (K562 [15]) of the same molecule?
Answer: 62%

Question: What about the Control (K562 [16]) of the same molecule?
Answer: 101%

Question: What about the Formation (K562 [17]) of the same molecule?
Answer: 186 pmol/10^9 cells

Question: What about the Control (K562 [18]) of the same molecule?
Answer: 104%

Question: What about the Activity (K562 [19]) of the same molecule?
Answer: 1.82

Question: What about the IC50 (Homo sapiens [20]) of the same molecule?
Answer: 10.4 µM

Question: And the Control (K562 [21])?
Answer: 98%

Question: And the Control (K562 [22])?
Answer: 116%

Question: What about the T/C (Mus musculus [23]) of the same molecule?
Answer: 260%

Question: What about the Ratio [24] of the same molecule?
Answer: >6

Question: And the IC50 (L1210)?
Answer: 7.4 µM

Question: And the Control (K562 [25])?
Answer: 85%

Question: What about the Control (K562 [26]) of the same molecule?
Answer: 103%

Question: What about the T/C (Mus musculus [27]) of the same molecule?
Answer: 177%

Question: And the Control (K562 [28])?
Answer: 84%

Question: And the Control (K562 [29])?
Answer: 54%

Question: And the Ratio [30]?
Answer: 1.9

Question: And the IC50 (P388)?
Answer: 2.2 µM

Question: What about the Control (K562 [31]) of the same molecule?
Answer: 100%

Question: And the Control (K562 [32])?
Answer: 82%

Question: And the IC50 (K562 [33])?
Answer: 4.5 µM

Question: What about the Control (K562 [34]) of the same molecule?
Answer: 544%

Question: And the Control (K562 [35])?
Answer: 55%

Question: What about the Control (K562 [36]) of the same molecule?
Answer: 120%

Question: What about the Control (K562 [37]) of the same molecule?
Answer: 90%

Question: What about the Control (K562 [38]) of the same molecule?
Answer: 32%

Question: What about the Change (Mus musculus [39]) of the same molecule?
Answer: -4.3%

Question: And the Control (K562 [40])?
Answer: 578%

Question: What about the Control (K562 [41]) of the same molecule?
Answer: 113%

Question: What about the IC50 (HL-60 [42]) of the same molecule?
Answer: 8.7 µM

Question: And the Control (K562 [43])?
Answer: 96%

Question: And the IC50 (HL-60 [44])?
Answer: 2.5 µM
